Results: the M2OR odorant receptor database

How the values were obtained:
Settings in all cases: stereoisomer not certain
OR8H1 (Homo sapiens) = OR8H1 (Homo sapiens) (UniProt Q8NGG4)
In short: (§1)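 Each receptor–molecule pair is labelled responsive or non-responsive (inactive) according to whether the original authors judged the measured signal statistically different from baseline. The data were taken from the main text and supplementary material of published papers and checked for typos and inconsistencies. Assay methods differed by source, with transient luciferase assays in mammalian cell lines being common.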

OR8H2 (Homo sapiens) = OR8H2 (Homo sapiens) (UniProt Q8N162)
In short: as §1

OR8H2 H120Y Y169C V284M = test system: OR8H2 H120Y Y169C V284M
In short: as §1

OR8H3 (Homo sapiens) = OR8H3 (Homo sapiens) (UniProt Q8N146)
In short: as §1

OR8H3 = test system: OR8H3
In short: as §1

OR8I2 (Homo sapiens) = OR8I2 (Homo sapiens) (UniProt Q8N0Y5)
In short: as §1

OR8J1 (Homo sapiens) = OR8J1 (Homo sapiens) (UniProt Q8NGP2)
In short: as §1

OR8J1 = test system: OR8J1
In short: as §1

OR8J3 (Homo sapiens) = OR8J3 (Homo sapiens) (UniProt Q8NGG0)
In short: as §1

OR8J3 E4V = test system: OR8J3 E4V
In short: as §1

OR8K1 (Homo sapiens) = OR8K1 (Homo sapiens) (UniProt Q8NGG5)
In short: as §1

OR8K3 (Homo sapiens) = OR8K3 (Homo sapiens) (UniProt Q8NH51)
In short: as §1

OR8K5 (Homo sapiens) = OR8K5 (Homo sapiens) (UniProt Q8NH50)
In short: as §1

OR8S1 (Homo sapiens) = OR8S1 (Homo sapiens) (UniProt Q8NH09)
In short: as §1

OR8U1 (Homo sapiens) = OR8U1 (Homo sapiens) (UniProt Q8NH10)
In short: as §1

OR8U3 (Homo sapiens) = OR8U3 (Homo sapiens) (UniProt Q8NH85)
In short: as §1

OR8U8 [1] = test system: OR8U8
In short: as §1
Target sequence in this assay (as listed by the source): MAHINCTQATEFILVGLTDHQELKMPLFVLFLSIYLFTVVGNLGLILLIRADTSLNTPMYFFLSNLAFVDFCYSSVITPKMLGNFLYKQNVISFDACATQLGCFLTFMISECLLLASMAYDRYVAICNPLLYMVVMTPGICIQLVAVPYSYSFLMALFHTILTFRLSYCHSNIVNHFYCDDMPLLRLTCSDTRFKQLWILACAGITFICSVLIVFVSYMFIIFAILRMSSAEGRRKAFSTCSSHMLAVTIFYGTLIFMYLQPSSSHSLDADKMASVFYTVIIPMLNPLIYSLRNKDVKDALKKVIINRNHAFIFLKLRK

OR8U8 [2] = test system: OR8U8; remark: listed apart in the source
In short: as §1

OR8J2 (Homo sapiens) = OR8J2 (Homo sapiens) (UniProt Q8NGG1)
In short: as §1

OR8U8 (Homo sapiens) = OR8U8 (Homo sapiens) (UniProt P0C7N1)
In short: as §1

Measured: odorant receptor agonist call;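 also: active if original authors judged signal statistically different from baseline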

OR8U1 (Homo sapiens), sequence (Q8NH10 whole entry): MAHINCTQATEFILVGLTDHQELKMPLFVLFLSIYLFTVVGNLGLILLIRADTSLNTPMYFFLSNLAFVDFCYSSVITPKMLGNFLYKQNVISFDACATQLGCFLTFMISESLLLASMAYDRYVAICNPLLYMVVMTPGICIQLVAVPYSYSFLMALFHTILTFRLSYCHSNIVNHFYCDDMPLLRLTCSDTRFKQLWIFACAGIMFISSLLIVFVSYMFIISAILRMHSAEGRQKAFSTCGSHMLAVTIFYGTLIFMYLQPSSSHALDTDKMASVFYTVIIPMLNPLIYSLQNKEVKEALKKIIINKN
OR8K1 (Homo sapiens), sequence (Q8NGG5 whole entry): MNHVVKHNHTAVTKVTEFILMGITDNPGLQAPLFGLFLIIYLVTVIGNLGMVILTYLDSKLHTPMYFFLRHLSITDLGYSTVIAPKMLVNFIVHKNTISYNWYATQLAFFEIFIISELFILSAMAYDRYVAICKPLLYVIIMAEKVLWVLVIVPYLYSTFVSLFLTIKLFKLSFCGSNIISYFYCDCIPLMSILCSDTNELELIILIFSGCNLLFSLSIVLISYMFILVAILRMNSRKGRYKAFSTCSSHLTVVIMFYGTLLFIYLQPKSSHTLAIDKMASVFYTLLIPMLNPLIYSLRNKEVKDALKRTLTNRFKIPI
OR8J1 (Homo sapiens), sequence (Q8NGP2 whole entry): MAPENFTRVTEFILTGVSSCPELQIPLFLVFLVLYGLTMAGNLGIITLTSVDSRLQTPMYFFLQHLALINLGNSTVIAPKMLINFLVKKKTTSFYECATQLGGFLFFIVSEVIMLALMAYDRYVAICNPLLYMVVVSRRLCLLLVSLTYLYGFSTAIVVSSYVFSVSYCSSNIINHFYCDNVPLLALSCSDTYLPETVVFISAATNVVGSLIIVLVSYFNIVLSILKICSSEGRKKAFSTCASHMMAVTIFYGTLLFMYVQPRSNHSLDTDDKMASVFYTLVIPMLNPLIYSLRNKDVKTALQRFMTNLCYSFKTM
OR8H2 (Homo sapiens), sequence (Q8N162 whole entry): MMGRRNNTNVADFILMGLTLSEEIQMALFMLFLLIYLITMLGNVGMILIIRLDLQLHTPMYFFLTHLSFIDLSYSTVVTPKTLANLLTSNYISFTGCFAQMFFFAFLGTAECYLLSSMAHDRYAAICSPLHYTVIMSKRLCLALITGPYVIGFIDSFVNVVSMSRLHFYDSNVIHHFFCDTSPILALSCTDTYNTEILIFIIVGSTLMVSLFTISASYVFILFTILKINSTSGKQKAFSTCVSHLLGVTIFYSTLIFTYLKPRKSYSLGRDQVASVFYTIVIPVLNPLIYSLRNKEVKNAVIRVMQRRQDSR
OR8H3 (Homo sapiens), sequence (Q8N146 whole entry): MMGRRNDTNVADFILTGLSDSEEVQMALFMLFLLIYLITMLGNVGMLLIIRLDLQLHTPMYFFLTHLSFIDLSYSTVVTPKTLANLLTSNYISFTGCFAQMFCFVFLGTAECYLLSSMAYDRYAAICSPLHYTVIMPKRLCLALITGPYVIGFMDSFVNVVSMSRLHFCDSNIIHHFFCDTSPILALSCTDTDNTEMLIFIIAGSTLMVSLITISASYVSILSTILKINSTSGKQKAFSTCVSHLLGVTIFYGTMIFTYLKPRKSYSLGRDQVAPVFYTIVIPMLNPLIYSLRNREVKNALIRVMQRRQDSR
OR8S1 (Homo sapiens), sequence (Q8NH09 whole entry): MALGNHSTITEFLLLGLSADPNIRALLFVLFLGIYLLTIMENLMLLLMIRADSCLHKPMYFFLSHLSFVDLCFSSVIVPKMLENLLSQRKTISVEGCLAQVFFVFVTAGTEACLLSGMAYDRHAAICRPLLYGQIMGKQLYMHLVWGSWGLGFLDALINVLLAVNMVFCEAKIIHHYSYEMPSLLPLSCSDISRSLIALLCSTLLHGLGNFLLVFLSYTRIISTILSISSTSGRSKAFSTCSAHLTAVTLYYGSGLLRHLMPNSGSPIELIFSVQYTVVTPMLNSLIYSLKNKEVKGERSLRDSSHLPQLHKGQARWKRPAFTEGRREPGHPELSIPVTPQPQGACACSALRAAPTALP
OR8K3 (Homo sapiens), sequence (Q8NH51 whole entry): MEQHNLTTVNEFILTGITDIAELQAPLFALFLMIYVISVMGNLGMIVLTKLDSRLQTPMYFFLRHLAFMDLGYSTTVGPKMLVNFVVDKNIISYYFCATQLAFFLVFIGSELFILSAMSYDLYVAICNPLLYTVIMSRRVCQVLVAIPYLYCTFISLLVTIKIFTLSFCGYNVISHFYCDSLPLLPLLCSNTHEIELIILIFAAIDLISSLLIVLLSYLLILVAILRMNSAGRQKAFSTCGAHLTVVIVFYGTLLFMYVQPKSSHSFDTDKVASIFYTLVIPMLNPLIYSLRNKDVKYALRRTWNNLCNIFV
OR8K5 (Homo sapiens), sequence (Q8NH50 whole entry): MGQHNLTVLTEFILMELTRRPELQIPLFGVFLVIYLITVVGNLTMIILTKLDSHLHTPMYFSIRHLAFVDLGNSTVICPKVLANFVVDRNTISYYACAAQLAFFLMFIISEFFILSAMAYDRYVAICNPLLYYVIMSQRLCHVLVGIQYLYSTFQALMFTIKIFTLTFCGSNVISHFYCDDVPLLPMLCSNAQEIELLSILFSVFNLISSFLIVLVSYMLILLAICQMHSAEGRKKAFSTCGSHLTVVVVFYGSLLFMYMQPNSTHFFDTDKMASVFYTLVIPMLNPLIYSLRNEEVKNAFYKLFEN
OR8J3 (Homo sapiens), sequence (Q8NGG0 whole entry): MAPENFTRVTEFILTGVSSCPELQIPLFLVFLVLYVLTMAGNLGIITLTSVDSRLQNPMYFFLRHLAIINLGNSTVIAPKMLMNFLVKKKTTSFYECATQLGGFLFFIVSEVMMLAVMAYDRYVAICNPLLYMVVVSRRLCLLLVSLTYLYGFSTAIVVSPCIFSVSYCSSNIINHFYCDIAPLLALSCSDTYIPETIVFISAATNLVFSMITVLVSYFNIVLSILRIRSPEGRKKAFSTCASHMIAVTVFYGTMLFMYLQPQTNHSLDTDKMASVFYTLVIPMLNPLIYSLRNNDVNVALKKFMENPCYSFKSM
OR8I2 (Homo sapiens), sequence (Q8N0Y5 whole entry): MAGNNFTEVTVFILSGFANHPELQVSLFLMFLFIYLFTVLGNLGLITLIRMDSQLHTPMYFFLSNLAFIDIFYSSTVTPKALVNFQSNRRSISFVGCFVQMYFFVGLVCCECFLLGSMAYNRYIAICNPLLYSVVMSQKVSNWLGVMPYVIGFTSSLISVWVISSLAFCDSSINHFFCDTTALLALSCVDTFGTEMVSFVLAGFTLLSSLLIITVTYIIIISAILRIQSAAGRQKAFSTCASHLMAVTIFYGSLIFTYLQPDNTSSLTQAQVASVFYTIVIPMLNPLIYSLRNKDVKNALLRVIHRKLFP
OR8H1 (Homo sapiens), sequence (Q8NGG4 whole entry): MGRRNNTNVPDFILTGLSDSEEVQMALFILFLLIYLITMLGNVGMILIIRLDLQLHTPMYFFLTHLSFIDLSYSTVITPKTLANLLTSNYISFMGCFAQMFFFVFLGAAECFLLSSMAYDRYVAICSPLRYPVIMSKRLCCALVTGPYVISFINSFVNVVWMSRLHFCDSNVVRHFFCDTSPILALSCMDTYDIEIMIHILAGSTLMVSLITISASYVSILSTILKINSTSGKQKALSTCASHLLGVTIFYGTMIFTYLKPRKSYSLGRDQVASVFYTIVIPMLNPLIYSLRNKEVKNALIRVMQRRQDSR
OR8U3 (Homo sapiens), sequence (Q8NH85 whole entry): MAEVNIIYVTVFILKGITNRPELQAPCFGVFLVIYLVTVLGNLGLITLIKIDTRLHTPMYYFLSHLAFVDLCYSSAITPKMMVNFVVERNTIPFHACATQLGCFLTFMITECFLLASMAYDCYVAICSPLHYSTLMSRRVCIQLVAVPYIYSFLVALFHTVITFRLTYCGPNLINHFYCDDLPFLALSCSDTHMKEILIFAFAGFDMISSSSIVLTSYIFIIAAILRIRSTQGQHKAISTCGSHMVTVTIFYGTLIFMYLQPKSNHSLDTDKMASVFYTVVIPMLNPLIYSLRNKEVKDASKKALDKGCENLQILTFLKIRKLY
OR8U8 (Homo sapiens), sequence (P0C7N1 whole entry): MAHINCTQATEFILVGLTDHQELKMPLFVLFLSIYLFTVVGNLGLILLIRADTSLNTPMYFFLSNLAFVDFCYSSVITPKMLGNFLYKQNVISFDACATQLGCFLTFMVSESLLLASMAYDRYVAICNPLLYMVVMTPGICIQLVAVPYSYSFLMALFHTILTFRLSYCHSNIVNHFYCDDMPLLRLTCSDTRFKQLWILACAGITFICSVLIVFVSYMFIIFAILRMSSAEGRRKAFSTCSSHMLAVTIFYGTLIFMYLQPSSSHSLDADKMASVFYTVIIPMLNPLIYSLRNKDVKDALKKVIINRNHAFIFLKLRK
OR8J3 E4V, sequence (as listed by the source): as the sequence (Q8NGG0 whole entry) above, with E4V counted along it

C=CCOC(=O)Cc1ccccc1
inactive: OR8H1 (Homo sapiens) | OR8H2 (Homo sapiens) | OR8H2 H120Y Y169C V284M | OR8H3 (Homo sapiens) | OR8H3 | OR8I2 (Homo sapiens) | OR8J1 (Homo sapiens) | OR8J1 | OR8J3 (Homo sapiens) | OR8J3 E4V | OR8K1 (Homo sapiens) | OR8K3 (Homo sapiens) | OR8K5 (Homo sapiens) | OR8S1 (Homo sapiens) | OR8U1 (Homo sapiens) | OR8U3 (Homo sapiens) | OR8U8 [1] | OR8U8 [2]

Cc1c([N+](=O)[O-])c(C)c([N+](=O)[O-])c(C(C)(C)C)c1[N+](=O)[O-]
inactive: OR8H1 (Homo sapiens) | OR8H2 (Homo sapiens) | OR8H3 (Homo sapiens) | OR8I2 (Homo sapiens) | OR8J1 (Homo sapiens) | OR8J2 (Homo sapiens) | OR8J3 (Homo sapiens) | OR8K1 (Homo sapiens) | OR8K3 (Homo sapiens) | OR8K5 (Homo sapiens) | OR8S1 (Homo sapiens) | OR8U1 (Homo sapiens) | OR8U3 (Homo sapiens) | OR8U8 (Homo sapiens)
